ChEMBL document CHEMBL3751743, “Synthesis and anti-cancer screening of novel heterocyclic-(2H)-1,2,3-triazoles as potential anti-cancer agents” (Medchemcomm, 2015)

Tests used:
[1] = Cytotoxicity against human HOP92 cells after 48 hrs by SRB assay; type: functional; details: HOP-92, 48 h
In short: (§1)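 NCI-60 five-dose screen: compounds dissolved in DMSO/H2O, tested at five 10-fold dilutions (10^-4 to 10^-8 M) for 48 h. Growth measured by sulforhodamine B optical density at time zero and after 48 h drug or vehicle exposure. Percentage growth calculated relative to control. GI50 is the molar concentration giving 50% reduction in net cell growth versus day-0 cell numbers.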

[2] = Cytotoxicity against human SKOV3 cells after 48 hrs by SRB assay; type: functional; details: SK-OV-3, 48 h; in short: as §1
[3] = Cytotoxicity against human OVCAR8 cells after 48 hrs by SRB assay; type: functional; details: OVCAR-8, 48 h; in short: as §1
NCI-H23 = assay: Cytotoxicity against human NCI-H23 cells after 48 hrs by SRB assay; type: functional; details: NCI-H23, 48 h; in short: as §1
[4] = Cytotoxicity against human HL-60(TB) cells after 48 hrs by SRB assay; type: functional; details: HL-60, 48 h; in short: as §1
SN12C = assay: Cytotoxicity against human SN12C cells after 48 hrs by SRB assay; type: functional; in short: as §1
[5] = Cytotoxicity against human NCI-ADR-RES cells after 48 hrs by SRB assay; type: functional; in short: as §1
NCI-H226 = assay: Cytotoxicity against human NCI-H226 cells after 48 hrs by SRB assay; type: functional; details: NCI-H226, 48 h; in short: as §1
[6] = Cytotoxicity against human BT549 cells after 48 hrs by SRB assay; type: functional; details: BT-549, 48 h; in short: as §1
[7] = Cytotoxicity against human SF268 cells after 48 hrs by SRB assay; type: functional; details: SF-268, 48 h; in short: as §1
NCI-H460 = assay: Cytotoxicity against human NCI-H460 cells after 48 hrs by SRB assay; type: functional; details: NCI-H460, 48 h; in short: as §1
K562 = assay: Cytotoxicity against human K562 cells after 48 hrs by SRB assay; type: functional; details: K562, 48 h; in short: as §1
U-251 = assay: Cytotoxicity against human U251 cells after 48 hrs by SRB assay; type: functional; details: U-251, 48 h
In short: (§2)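 NCI-60 five-dose screen. Compounds dissolved in DMSO/H2O and tested at five 10-fold dilutions (10^-4 to 10^-8 M) for 48 h. Growth read by sulforhodamine B optical density at time zero and after 48 h of exposure to compound or vehicle. Percent growth calculated against control. GI50 is the molar concentration giving 50% reduction in net cell growth relative to cell number on day 0.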

[8] = Cytotoxicity against human SF295 cells after 48 hrs by SRB assay; type: functional; details: SF-295, 48 h; in short: as §1
[9] = Cytotoxicity against human MOLT4 cells after 48 hrs by SRB assay; type: functional; details: MOLT-4, 48 h; in short: as §1
[10] = Cytotoxicity against human UACC62 cells after 48 hrs by SRB assay; type: functional; details: UACC-62, 48 h; in short: as §2
ACHN = assay: Cytotoxicity against human ACHN cells after 48 hrs by SRB assay; type: functional; in short: as §1
[11] = Cytotoxicity against human SW620 cells after 48 hrs by SRB assay; type: functional; details: SW-620, 48 h; in short: as §1
Tubulin = Tubulin (Sus scrofa, UniProt P02554+P02550); assay: Inhibition of porcine brain tubulin polymerization by spectrophotometric analysis
In short: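 Tubulin at 4 mg/mL in cold 80 mM PIPES pH 6.9 with 2 mM MgCl2, 0.5 mM EGTA, GTP and 10% glycerol. Compound (added as 10x stock in 50% DMSO) or DMSO was preincubated 2 min at 37 °C in a prewarmed plate. Cold tubulin was then added, and polymerization at 37 °C was followed by A340 over time. Dose-response, mean ± s.d., n=3.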

[12] = Cytotoxicity against human Caki1 cells after 48 hrs by SRB assay; type: functional; details: CAKI-1, 48 h; in short: as §1
[13] = Cytotoxicity against human UACC257 cells after 48 hrs by SRB assay; type: functional; details: UACC-257, 48 h; in short: as §2
[14] = Cytotoxicity against human UO31 cells after 48 hrs by SRB assay; type: functional; details: UO-31, 48 h; in short: as §2
SR = assay: Cytotoxicity against human SR cells after 48 hrs by SRB assay; type: functional; in short: as §1
[15] = Cytotoxicity against human SNB19 cells after 48 hrs by SRB assay; type: functional; details: SNB-19, 48 h; in short: as §1
MDA-MB-231 = assay: Cytotoxicity against human MDA-MB-231 cells after 48 hrs by SRB assay; type: functional; details: MDA-MB-231, 48 h; in short: as §1
[16] = Cytotoxicity against human SNB75 cells after 48 hrs by SRB assay; type: functional; details: SNB-75, 48 h; in short: as §1
[17] = Cytotoxicity against human Hs 578T cells after 48 hrs by SRB assay; type: functional; in short: as §1
[18] = Cytotoxicity against human RPMI8226 cells after 48 hrs by SRB assay; type: functional; details: RPMI-8226, 48 h; in short: as §1
CCRF-CEM = assay: Cytotoxicity against human CCRF-CEM cells after 48 hrs by SRB assay; type: functional; in short: as §1
SK-MEL-5 = assay: Cytotoxicity against human SK-MEL-5 cells after 48 hrs by SRB assay; type: functional; details: SK-MEL-5, 48 h; in short: as §1
MDA-MB-468 = assay: Cytotoxicity against human MDA-MB-468 cells after 48 hrs by SRB assay; type: functional; details: MDA-MB-468, 48 h; in short: as §1
T47D = assay: Cytotoxicity against human T47D cells after 48 hrs by SRB assay; type: functional; in short: as §2
786-0 = assay: Cytotoxicity against human 786-0 cells after 48 hrs by SRB assay; type: functional; details: 786-0, 48 h; in short: as §1
[19] = Cytotoxicity against human LOXIMVI cells after 48 hrs by SRB assay; type: functional; details: LOX IMVI; in short: as §1
SK-MEL-2 = assay: Cytotoxicity against human SK-MEL-2 cells after 48 hrs by SRB assay; type: functional; details: SK-MEL-2, 48 h; in short: as §1
MDA-MB-435 = assay: Cytotoxicity against human MDA-MB-435 cells after 48 hrs by SRB assay; type: functional; details: MDA-MB-435, 48 h; in short: as §1
HT-29 = assay: Cytotoxicity against human HT-29 cells after 48 hrs by SRB assay; type: functional; details: HT-29, 48 h; in short: as §1
[20] = Cytotoxicity against human PC3 cells after 48 hrs by SRB assay; type: functional; details: PC-3, 48 h; in short: as §1
[21] = Cytotoxicity against human HCT15 cells after 48 hrs by SRB assay; type: functional; details: HCT-15, 48 h; in short: as §1
[22] = Cytotoxicity against human DU145 cells after 48 hrs by SRB assay; type: functional; details: DU-145, 48 h; in short: as §1
[23] = Cytotoxicity against human SF539 cells after 48 hrs by SRB assay; type: functional; details: SF-539, 48 h; in short: as §1
[24] = Cytotoxicity against human RXF393 cells after 48 hrs by SRB assay; type: functional; details: RXF 393, 48 h; in short: as §1
[25] = Cytotoxicity against human TK10 cells after 48 hrs by SRB assay; type: functional; details: TK-10, 48 h; in short: as §2
NCI-H522 = assay: Cytotoxicity against human NCI-H522 cells after 48 hrs by SRB assay; type: functional; details: NCI-H522, 48 h; in short: as §1
[26] = Cytotoxicity against human COLO205 cells after 48 hrs by SRB assay; type: functional; details: COLO 205, 48 h; in short: as §1
MCF7 = assay: Cytotoxicity against human MCF7 cells after 48 hrs by SRB assay; type: functional; details: MCF7, 48 h; in short: as §1
[27] = Cytotoxicity against human OVCAR4 cells after 48 hrs by SRB assay; type: functional; details: OVCAR-4, 48 h; in short: as §1
KM12 = assay: Cytotoxicity against human KM12 cells after 48 hrs by SRB assay; type: functional; details: KM12, 48 h; in short: as §1
M14 = assay: Cytotoxicity against human M14 cells after 48 hrs by SRB assay; type: functional; details: M14, 48 h; in short: as §1
A549 = assay: Cytotoxicity against human A549 cells after 48 hrs by SRB assay; type: functional; details: A549, 48 h; in short: as §1
A498 = assay: Cytotoxicity against human A498 cells after 48 hrs by SRB assay; type: functional; details: A498, 48 h; in short: as §1
[28] = Cytotoxicity against human OVCAR5 cells after 48 hrs by SRB assay; type: functional; details: OVCAR-5, 48 h; in short: as §1
[29] = Cytotoxicity against human HCT116 cells after 48 hrs by SRB assay; type: functional; details: HCT-116, 48 h; in short: as §1
[30] = Cytotoxicity against human OVCAR3 cells after 48 hrs by SRB assay; type: functional; details: OVCAR-3, 48 h; in short: as §1
[31] = Cytotoxicity against human HCC2998 cells after 48 hrs by SRB assay; type: functional; details: HCC 2998, 48 h; in short: as §1
[32] = Cytotoxicity against human Hs578T cells assessed as reduction of cell viability after 48 hrs by calcein-AM-based fluorescence analysis; type: functional; details: Hs-578T
In short: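 Cells seeded at 3,000 per well in DMEM with 10% FBS and left overnight at 37 °C. A range of compound concentrations or vehicle was then added for 48 h. Cells were washed with DPBS pH 7.4 and loaded with 2 μM calcein-AM for 30 min at 25 °C. Fluorescence read at ex 490/em 520 nm; viability is given relative to untreated control (100%). Mean ± s.d.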

In the case of `COc1cc(OC)cc(-c2n[nH]nc2-c2c[nH]c3ccccc23)c1`, the GI50 [1] is reported as 29 nM, the GI50 [2] is reported as 34 nM and the GI50 [3] is reported as 70 nM. It also gave a GI50 (NCI-H23) of 124 nM, a GI50 [4] of 33 nM and a GI50 (SN12C) of 69 nM. The GI50 [5] was 30 nM, the GI50 (NCI-H226) was 75 nM and the GI50 [6] was 17 nM. It also gave a GI50 [7] of 67 nM, a GI50 (NCI-H460) of 38 nM and a GI50 (K562) of 31 nM. The GI50 (U-251) was 54 nM, the GI50 [8] was 26 nM and the GI50 [9] was 63 nM. For the same molecule, the GI50 [10] was 34 nM, the GI50 (ACHN) was 45 nM and the GI50 [11] was 35 nM. It also gave an IC50 (Tubulin) of 13500 nM, a GI50 [12] of 38 nM and a GI50 [13] greater than 100000 nM. For the same molecule, the GI50 [14] was 62 nM, the GI50 (SR) was 47 nM and the GI50 [15] was 56 nM. It also gave a GI50 (MDA-MB-231) of 76 nM, a GI50 [16] of 25 nM and a GI50 [17] of 31 nM. For the same molecule, the GI50 [18] was 53 nM, the GI50 (CCRF-CEM) was 37 nM and the GI50 (SK-MEL-5) was 34 nM. It also gave a GI50 (MDA-MB-468) of 37 nM, a GI50 (T47D) of 44 nM and a GI50 (786-0) of 30 nM. The GI50 [19] was 55 nM, the GI50 (SK-MEL-2) was 31 nM and the GI50 (MDA-MB-435) was 10 nM. For the same molecule, the GI50 (HT-29) was 31 nM, the GI50 [20] was 38 nM and the GI50 [21] was 31 nM. For the same molecule, the GI50 [22] was 75 nM, the GI50 [23] was 24 nM and the GI50 [24] was 52 nM. It also gave a GI50 [25] of 83 nM, a GI50 (NCI-H522) of 13 nM and a GI50 [26] of 35 nM. For the same molecule, the GI50 (MCF7) was 29 nM, the GI50 [27] was 2670 nM and the GI50 (KM12) was 45 nM. It also gave a GI50 (M14) of 31 nM, a GI50 (A549) of 88 nM and a GI50 (A498) of 33 nM. The GI50 [28] was 416 nM, the GI50 [29] was 31 nM and the GI50 [30] was 28 nM. For the same molecule, the GI50 [31] was 251 nM.
With `COc1cc(OC)cc(-c2n[nH]nc2-c2cc3ccccc3s2)c1` the GI50 [32] was 65 nM.
